# Screening results: PubChem, several laboratories
# This excerpt belongs to a sample that is enriched for hits.
# Avidin bead fluor: compound fluoresces at 488/530 nm on avidin beads; fluorescence (KMESF) at 10 µM; compound fluorescence 488/530 nm, flow cytometry; stronger effect = higher value; hit rate 0.38% among 220,000; in the data active = fluorescence above about 47
# L major viab: inhibitors of Leishmania major promastigote growth. inhibition, % at 10 µM. AID 1063. hit rate 9% among 200,000. Leishmania major promastigotes, resazurin fluorescence viability;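 note: promastigotes grown with compound for 44 hours at 28 °C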
# ABCB1 inh: blocks JC-1 efflux by human ABCB1 transporter | inhibition, % at 6.6 µM | hit rate 0.067% among 190,000 | CCRF-Adr cells, flow cytometry | AID 1326; in the data active = inhibition above about 40%;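 note: 0% = vehicle and 100% = reference inhibitor; higher value means more JC-1 retained so stronger ABCB1 efflux block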
# ABCG2 inh: blocks JC-1 efflux by human ABCG2 transporter; IgMXP3 cells, flow cytometry; inhibition, % at 6.6 µM; hit rate 0.1% among 190,000; AID 1325;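 active = inhibition above 80%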;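 note: 0% = DMSO and 100% = nicardipine control wells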
#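 Read-out basis: Efflux inhibition in percent versus controls | Test system: ABCG2 IgMXP3 and barcoded ABCB1 CCRF-Adr cell mix | Quantity: 3 million cells/mL in well | Schedule: 10 min at 25 °C | Control set: Nicardipine as high control, DMSO as low control | Reagent: JC-1 as fluorescent efflux pump substrate | Signal: Flow cytometry of retained JC-1 fluorescence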
# GSH fluor: GSH bead compound fluorescence profile; GSH beads flow cytometry, compound fluorescence 488/530 nm; stronger effect = higher value; fluorescence (KMESF) at 10 µM; hit rate 0.25% among 190,000; AID 1776; in the data active = fluorescence above about 89;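 note: glutathione beads carrying GST-tagged Bcl family fusion proteins plus one bare bead set; values are compound well signal with DMSO vehicle wells as background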
# PKD1 kinase inh: inhibitors of human PKD1 kinase; Q15139; PKD1 kinase fluorescence polarization assay; inhibition, % (concentration not given with the values); hit rate 0.056% among 200,000; AID 797
# Target sequence (Q15139 whole entry, looked up): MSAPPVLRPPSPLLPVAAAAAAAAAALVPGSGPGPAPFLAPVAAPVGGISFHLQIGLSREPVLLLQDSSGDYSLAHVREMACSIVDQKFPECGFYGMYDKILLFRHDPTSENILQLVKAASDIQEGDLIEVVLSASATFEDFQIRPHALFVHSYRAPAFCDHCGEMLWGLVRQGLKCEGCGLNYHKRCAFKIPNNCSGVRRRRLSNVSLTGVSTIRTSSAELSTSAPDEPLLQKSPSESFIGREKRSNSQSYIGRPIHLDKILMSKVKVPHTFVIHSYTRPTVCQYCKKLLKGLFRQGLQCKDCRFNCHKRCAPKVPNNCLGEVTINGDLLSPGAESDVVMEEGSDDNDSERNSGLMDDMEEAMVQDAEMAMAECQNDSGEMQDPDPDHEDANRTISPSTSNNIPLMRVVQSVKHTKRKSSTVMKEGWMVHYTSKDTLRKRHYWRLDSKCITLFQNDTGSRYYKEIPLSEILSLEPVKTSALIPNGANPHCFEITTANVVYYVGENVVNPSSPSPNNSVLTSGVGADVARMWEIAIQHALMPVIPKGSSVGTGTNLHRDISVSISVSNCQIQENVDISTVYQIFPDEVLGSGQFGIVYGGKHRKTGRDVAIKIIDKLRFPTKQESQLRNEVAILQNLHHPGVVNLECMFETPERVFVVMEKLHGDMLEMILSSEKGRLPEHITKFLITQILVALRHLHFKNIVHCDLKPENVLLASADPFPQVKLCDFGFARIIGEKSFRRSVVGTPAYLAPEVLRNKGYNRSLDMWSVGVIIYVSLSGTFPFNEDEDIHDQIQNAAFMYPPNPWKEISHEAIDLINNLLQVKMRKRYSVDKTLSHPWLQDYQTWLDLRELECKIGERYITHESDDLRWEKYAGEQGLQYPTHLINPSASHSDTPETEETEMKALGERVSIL
# * = called active by the depositor; / = no result shown. Cut-off read from the data, not from the text of the source, unless noted: active = inhibition above about 50%; inactive = the rest.
SMILES,Avidin bead fluor,L major viab,ABCB1 inh,ABCG2 inh,GSH fluor,PKD1 kinase inh
Cc1c(-c2nnc(SCC(=O)O)n2-c2ccccc2Br)nnn1-c1ccccc1,5,-3,0,2,6,3
COc1ccc(/C=C/C(=O)N(C)c2ccccc2C(=O)O)cc1,9,6,0,0,12,-2
CC(=O)c1sc(Nc2nc3cc4c(cc3s2)OCO4)nc1C,11,40,-1,-6,9,7
Cc1ccc(N2C(=O)C3C(C2=O)C(C(=O)c2ccc(Cl)cc2)N2CCCC32)cc1 (centres undefined),10,94*,0,0,47,3
CCN1C(=O)S/C(=C/c2cn(C)c3ccccc23)C1=O,12,82*,2,16,4,-7
Cc1ccccc1-n1cnc2c(sc3nc(N4CCOCC4)c4c(c32)CCCC4)c1=O,3,/,/,/,/,/
COc1ccc(Cc2n[nH]c(=S)n2Cc2ccccc2)cc1Cl,6,97*,-1,-6,7,2
Cc1cc(C)cc(Nc2ncc3c(n2)CCCC3=O)c1,11,-2,1,3,24,-1
CC1=CC(C)(C)n2c(O)c(C3=NC(=S)NC3=O)c3cc(OC(=O)c4cccc5ccccc45)cc1c32,10,8,-1,-1,73,1
O=C(COC(=O)CCSc1ccccc1)Nc1ccc(F)cc1Cl,14,53*,0,0,3,-5
O=C1/C(=C/c2c[nH]c3ccccc23)CCC/C1=C\c1c[nH]c2ccccc12,3,84*,0,-2,11,-17
NS(=O)(=O)c1ccc(CCNC(=O)Nc2ccc(Cl)c(Cl)c2)cc1,5,76*,0,0,28,1
O=C(CN1CCCCC1)Nc1ccc(F)c(Cl)c1,34,-6,0,6,22,10
Cc1cc(NCc2ccccc2)nc(-c2ccccc2O)n1,29,25,0,5,14,-4
COc1cc(/C=N/NC(=O)CN(CCc2ccccc2)S(=O)(=O)c2ccc(NC(C)=O)cc2)cc(OC)c1OC,14,60*,0,3,6,-4
CCN1CCN(Cc2nc3c(c(=O)n(C)c(=O)n3C)n2Cc2cccc3ccccc23)CC1,35,92*,2,1,14,-4
Cc1nnn(C23CC4CC(CC(CC(=O)Nc5ccc(C)c(C)c5)(C4)C2)C3)n1,10,68*,6,27,5,1
COc1ccc(NC(=O)/C(C#N)=C/c2c(C)nn(-c3ccc(F)cc3)c2Cl)cc1OC,5,7,0,5,10,13
O=C(Nc1ccc(NC(=O)c2cccs2)cc1Cl)c1ccco1,9,13,-1,-6,24,-2
N#C/C(=C\c1ccccc1[N+](=O)[O-])C(=O)NC1CCCCC1,6,100*,2,17,8,1
Cc1ccc(C(CC(=O)c2ccc(Cl)cc2)C(=O)O)cc1 (centres undefined),11,0,0,0,10,-5
COc1ccc(Oc2nc(-c3ccccn3)ncc2OC)cc1,7,16,1,3,12,0
CCOC(=O)c1cc(C)n(-c2ccccc2)c1C,6,/,/,/,/,/
COc1cc(Nc2nc(-c3ccccc3)c3cc(C)ccc3n2)cc(OC)c1OC,15,61*,1,3,15,5
CC(=O)Nc1cc(C(=O)NCc2ccco2)ccc1Sc1ccc(C)cc1,15,75*,1,30,4,-4
SMILES,Avidin bead fluor,L major viab,ABCB1 inh,ABCG2 inh,GSH fluor,PKD1 kinase inh
CC1=C(C(=O)Nc2nc3ccccc3s2)C(c2ccco2)C(C#N)=C(SCC(=O)NC2CCCCC2)N1 (centres undefined),5,73*,1,0,11,-2
COc1ccc(NC(=S)NCCc2c(C)[nH]c3ccc(OC)cc23)cc1,25,62*,0,1,10,1
Cc1ccc(NC(=O)CN(c2ccc(Cl)cc2)S(=O)(=O)c2cc([N+](=O)[O-])ccc2Cl)c(C)c1,8,98*,-1,-4,9,5
O=C(Nc1cccs1)Nc1c(F)c(F)cc(F)c1F,2,-5,0,1,6,-9
CC(C)CCNC(=O)C1CCN(c2nc3ccccc3o2)CC1,16,0,0,2,4,7
Cc1ccc(S(=O)(=O)N2CCCOC2CNC(=O)C(=O)NCc2ccco2)cc1 (centres undefined),4,-2,0,9,9,6
O=C(CCC1CCCC1)N1CCC(N2CCN(c3ccccc3)CC2)CC1,11,93*,0,0,7,-8
C=CCc1ccccc1OCCCCN1CCCC1,29,77*,1,4,11,-4
Cc1cc(-c2ccccc2)nc2cc(C(=O)N(Cc3ccccc3)Cc3ccccc3)nn12,5,53*,4,16,29,-4
CC(C)c1ccc(NC(=O)Cc2cn(C)c3ccccc23)cc1,6,6,2,15,19,8
O=C1C(Cl)=C(N2CCOCC2)C(=O)N1CCc1ccccc1,8,-2,2,13,43,-15
C/C=C\C=C\C(=O)N1CC2(CC(c3cccc(NC(=O)CC(c4ccccc4)c4ccccc4)c3)=NO2)C[C@H]1C(N)=O (some centres undefined),9,/,/,/,/,/
CC1CCCC(NCC(O)COC(c2ccc(F)cc2)c2ccc(F)cc2)C1C (centres undefined),6,100*,0,0,18,4
Cc1cc(/C=N\NC(=O)CC(=O)NC2CCCCC2)c(C)n1-c1ccc(Cl)c(Cl)c1,13,-5,-1,25,36,-16
C=C(CCC(=O)c1ccccc1)C(=O)c1ccccc1,6,100*,2,9,11,-9
CCOC(=O)c1cnc(-n2nc(C)cc2C)nc1Nc1ccccc1OC,12,0,4,47,32,-4
CCC(C)(C)n1nnnc1C(c1ccc(O)c(OC)c1)N1CCN(c2nc3ccccc3s2)CC1 (centres undefined),7,6,0,-5,55,7
CCOc1ccc(NC(=S)N(CCCN2CCOCC2)Cc2cn(C)c3ccccc23)cc1,13,60*,3,6,15,-4
Cc1ccccc1NC(=O)c1ccc(CN2CCc3ccccc3C2)cc1,30,45,0,1,18,-2
COc1ccc(C2c3c(ncn(CCN4CCOCC4)c3=N)Oc3ccc4ccccc4c32)cc1 (centres undefined),11,100*,0,-1,82,-6
Cc1nn(-c2ccccc2)c(N2CCCC2)c1/C=N/NC(=O)c1cccc(S(=O)(=O)Nc2ccc(Cl)cc2)c1,15,52*,0,-7,9,3
COc1ccc(C2CC(c3ccc(Cl)c(Cl)c3)Nc3nc(N)nn32)cc1 (centres undefined),7,1,-2,-4,21,-3
COCc1ccc2oc(C(=O)O)cc2c1,11,2,1,8,27,2
Cc1ccc2nc(C)cc(Nc3ccc4c(c3)OCCO4)c2c1,12,100*,1,4,9,2
